ChEMBL document CHEMBL1821556, “Structure-activity relationships of antitubercular nitroimidazoles. 3. Exploration of the linker and lipophilic tail of ((s)-2-nitro-6,7-dihydro-5H-imidazo[2,1-b][1,3]oxazin-6-yl)-(4-trifluoromethoxybenzyl)amine (6-amino PA-824)” (J Med Chem, 2011)

Assays:
[1] = substrate: O=[N+]([O-])c1cn2c(n1)OC[C@@H](NCc1ccc(OC(F)(F)F)cc1OCC1CC1)C2; test: (§1) Ratio of Kcat to Km for Mycobacterium tuberculosis deazaflavin-dependent nitroreductase
Method in brief: (§2)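 Each compound was tested as a substrate of Mtb deazaflavin-dependent nitroreductase (Ddn). kcat/KM was derived from the kinetics of reduced F420 reoxidation. Assays were repeated in two independent laboratories until concordant, and values are averages of multiple measurements.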

[2] = substrate: O=[N+]([O-])c1cn2c(n1)OC[C@@H](NCc1ccc(OC(F)(F)F)cc1Oc1ccccc1)C2; test: as §1; method in brief: as §2
[3] = substrate: O=[N+]([O-])c1cn2c(n1)OC[C@@H](NC(c1ccc(OC(F)(F)F)cc1)c1ncc[nH]1)C2; test: as §1; method in brief: as §2
[4] = substrate: O=[N+]([O-])c1cn2c(n1)OC[C@@H](OCc1ccc(OC(F)(F)F)c(F)c1)C2; test: as §1; method in brief: as §2
[5] = substrate: O=[N+]([O-])c1cn2c(n1)OC[C@@H](NC(CO)c1ccc(OC(F)(F)F)cc1)C2; test: as §1; method in brief: as §2
[6] = substrate: CCCN(Cc1ccc(OC(F)(F)F)cc1)[C@@H]1COc2nc([N+](=O)[O-])cn2C1; test: as §1; method in brief: as §2
[7] = substrate: O=[N+]([O-])c1cn2c(n1)OC[C@@H](NCc1ccc(OC(F)(F)F)cc1OCc1ccccc1)C2; test: as §1; method in brief: as §2
[8] = substrate: COc1cc(OC(F)(F)F)ccc1CN[C@@H]1COc2nc([N+](=O)[O-])cn2C1; test: as §1; method in brief: as §2
[9] = substrate: CCC(N[C@@H]1COc2nc([N+](=O)[O-])cn2C1)c1ccc(OC(F)(F)F)cc1; test: as §1; method in brief: as §2
[10] = substrate: O=[N+]([O-])c1cn2c(n1)OC[C@@H](NCc1ccc(OC(F)(F)F)cc1Br)C2; test: as §1; method in brief: as §2
[11] = substrate: O=C(c1cccc(Cl)c1)N(Cc1ccc(OC(F)(F)F)cc1)[C@@H]1COc2nc([N+](=O)[O-])cn2C1; test: as §1; method in brief: as §2
[12] = substrate: CN(Cc1ccc(OC(F)(F)F)cc1)[C@@H]1COc2nc([N+](=O)[O-])cn2C1; test: as §1; method in brief: as §2
[13] = substrate: O=[N+]([O-])c1cn2c(n1)OC[C@@H](NCc1ccc(OC(F)(F)F)c(Cl)c1)C2; test: as §1; method in brief: as §2
[14] = substrate: O=[N+]([O-])c1cn2c(n1)OC[C@@H](NCc1ccc(OC(F)(F)F)c(O)c1)C2; test: as §1; method in brief: as §2
[15] = substrate: O=CN(Cc1ccc(OC(F)(F)F)cc1)[C@@H]1COc2nc([N+](=O)[O-])cn2C1; test: as §1; method in brief: as §2
[16] = substrate: O=[N+]([O-])c1cn2c(n1)OC[C@@H](NCc1ccc(OC(F)(F)F)cc1)C2; test: as §1; method in brief: as §2
[17] = substrate: O=[N+]([O-])c1cn2c(n1)OC[C@@H](NCc1ccc(OC(F)(F)F)c(N3CCOCC3)c1)C2; test: as §1; method in brief: as §2
[18] = substrate: O=[N+]([O-])c1cn2c(n1)OC[C@@H](NC(CCO)c1ccc(OC(F)(F)F)cc1)C2; test: as §1; method in brief: as §2
[19] = substrate: O=[N+]([O-])c1cn2c(n1)OC[C@@H](OCc1ccc(OC(F)(F)F)cc1)C2; test: as §1; method in brief: as §2
[20] = substrate: O=[N+]([O-])c1cn2c(n1)OC[C@@H](NCc1ccc(OC(F)(F)F)cc1N1CCOCC1)C2; test: as §1; method in brief: as §2
[21] = substrate: CC(N[C@@H]1COc2nc([N+](=O)[O-])cn2C1)c1ccc(OC(F)(F)F)cc1; test: as §1; method in brief: as §2
[22] = substrate: O=[N+]([O-])c1cn2c(n1)OC[C@@H](NCc1ccc(OC(F)(F)F)cc1O)C2; test: as §1; method in brief: as §2
[23] = substrate: O=[N+]([O-])c1cn2c(n1)OC[C@@H](NCc1ccc(OC(F)(F)F)cc1N1CCCCC1)C2; test: as §1; method in brief: as §2
[24] = substrate: NC(=O)C(N[C@@H]1COc2nc([N+](=O)[O-])cn2C1)c1ccc(OC(F)(F)F)cc1; test: as §1; method in brief: as §2
[25] = substrate: CCCCC(N[C@@H]1COc2nc([N+](=O)[O-])cn2C1)c1ccc(OC(F)(F)F)cc1; test: as §1; method in brief: as §2
[26] = substrate: O=C(c1ccccc1Cl)N(Cc1ccc(OC(F)(F)F)cc1)[C@@H]1COc2nc([N+](=O)[O-])cn2C1; test: as §1; method in brief: as §2
[27] = substrate: COc1cc(CO[C@@H]2COc3nc([N+](=O)[O-])cn3C2)ccc1OC(F)(F)F; test: as §1; method in brief: as §2
[28] = substrate: O=C(c1ccccc1)N(Cc1ccc(OC(F)(F)F)cc1)[C@@H]1COc2nc([N+](=O)[O-])cn2C1; test: as §1; method in brief: as §2
[29] = substrate: O=[N+]([O-])c1cn2c(n1)OC[C@@H](NC(c1ccc(OC(F)(F)F)cc1)c1ncco1)C2; test: as §1; method in brief: as §2
[30] = substrate: O=C(c1ccc(Cl)cc1)N(Cc1ccc(OC(F)(F)F)cc1)[C@@H]1COc2nc([N+](=O)[O-])cn2C1; test: as §1; method in brief: as §2
[31] = substrate: O=[N+]([O-])c1cn2c(n1)OC[C@@H](OCc1ccc(OC(F)(F)F)c(O)c1)C2; test: as §1; method in brief: as §2
[32] = substrate: CCNC(=O)N(Cc1ccc(OC(F)(F)F)cc1)[C@@H]1COc2nc([N+](=O)[O-])cn2C1; test: as §1; method in brief: as §2
[33] = substrate: O=[N+]([O-])c1cn2c(n1)OC[C@@H](NCc1ccc(OC(F)(F)F)c(F)c1)C2; test: as §1; method in brief: as §2
[34] = substrate: O=[N+]([O-])c1cn2c(n1)OC[C@@H](NCc1ccc(OC(F)(F)F)c(Oc3ccccc3)c1)C2; test: as §1; method in brief: as §2
[35] = substrate: CN1CCN(c2cc(OC(F)(F)F)ccc2CN[C@@H]2COc3nc([N+](=O)[O-])cn3C2)CC1; test: as §1; method in brief: as §2
[36] = substrate: CC(=O)N(Cc1ccc(OC(F)(F)F)cc1)[C@@H]1COc2nc([N+](=O)[O-])cn2C1; test: as §1; method in brief: as §2
[37] = substrate: CC(C)N(Cc1ccc(OC(F)(F)F)cc1)[C@@H]1COc2nc([N+](=O)[O-])cn2C1; test: as §1; method in brief: as §2
[38] = substrate: CN1CCN(c2cc(CN[C@@H]3COc4nc([N+](=O)[O-])cn4C3)ccc2OC(F)(F)F)CC1; test: as §1; method in brief: as §2
[39] = substrate: O=[N+]([O-])c1cn2c(n1)OC[C@@H](NCc1ccc(OC(F)(F)F)cc1F)C2; test: as §1; method in brief: as §2
[40] = substrate: COC(=O)c1cc(CN[C@@H]2COc3nc([N+](=O)[O-])cn3C2)ccc1OC(F)(F)F; test: as §1; method in brief: as §2
[41] = substrate: O=[N+]([O-])c1cn2c(n1)OC[C@@H](NCc1ccc(OC(F)(F)F)cc1Cl)C2; test: as §1; method in brief: as §2
[42] = substrate: O=[N+]([O-])c1cn2c(n1)OC[C@@H](NCc1ccc(OC(F)(F)F)cc1OC1CC1)C2; test: as §1; method in brief: as §2
[43] = substrate: COc1cc(CN[C@@H]2COc3nc([N+](=O)[O-])cn3C2)ccc1OC(F)(F)F; test: as §1; method in brief: as §2
[44] = substrate: CCCC(N[C@@H]1COc2nc([N+](=O)[O-])cn2C1)c1ccc(OC(F)(F)F)cc1; test: as §1; method in brief: as §2

B1: Deazaflavin-dependent nitroreductase (Mycobacterium tuberculosis), P9WP15 (protein)
chain: MPKSPPRFLNSPLSDFFIKWMSRINTWMYRRNDGEGLGGTFQKIPVALLTTTGRKTGQPRVNPLYFLRDGGRVIVAASKGGAEKNPMWYLNLKANPKVQVQIKKEVLDLTARDATDEERAEYWPQLVTMYPSYQDYQSWTDRTIPIVVCEP
Which kcat/Km [1] does the source give for B1 here?
Its kcat/Km is 0.37.

What about the kcat/Km [2] of the same protein?
Its kcat/Km is 0.42.

What about the kcat/Km [3] of the same protein?
Its kcat/Km is 0.17.

What about the kcat/Km [4] of the same protein?
Its kcat/Km is 0.33.

What about the kcat/Km [5] of the same protein?
The kcat/Km was 0.15.

What about the kcat/Km [6] of the same protein?
The kcat/Km was 0.32.

And the kcat/Km [7]?
Its kcat/Km is 0.31.

What about the kcat/Km [8] of the same protein?
Its kcat/Km is 0.15.

And the kcat/Km [9]?
Its kcat/Km is 0.14.

What about the kcat/Km [10] of the same protein?
Its kcat/Km is 0.25.

And the kcat/Km [11]?
The kcat/Km was 0.25.

What about the kcat/Km [12] of the same protein?
Its kcat/Km is 0.25.

And the kcat/Km [13]?
The kcat/Km was 0.31.

And the kcat/Km [14]?
The kcat/Km was 0.13.

What about the kcat/Km [15] of the same protein?
The kcat/Km was 0.07.

What about the kcat/Km [16] of the same protein?
Its kcat/Km is 0.17.

And the kcat/Km [17]?
Its kcat/Km is 0.1.

And the kcat/Km [18]?
Its kcat/Km is 0.21.

And the kcat/Km [19]?
Its kcat/Km is 0.15.

What about the kcat/Km [20] of the same protein?
Its kcat/Km is 0.19.

What about the kcat/Km [21] of the same protein?
The kcat/Km was 0.09.

What about the kcat/Km [22] of the same protein?
The kcat/Km was 0.18.

And the kcat/Km [23]?
Its kcat/Km is 0.42.

What about the kcat/Km [24] of the same protein?
Its kcat/Km is 0.12.

And the kcat/Km [25]?
Its kcat/Km is 0.4.

And the kcat/Km [26]?
Its kcat/Km is 0.13.

What about the kcat/Km [27] of the same protein?
The kcat/Km was 0.24.

What about the kcat/Km [28] of the same protein?
The kcat/Km was 0.16.

And the kcat/Km [29]?
Its kcat/Km is 0.2.

What about the kcat/Km [30] of the same protein?
Its kcat/Km is 0.37.

And the kcat/Km [31]?
Its kcat/Km is 0.14.

What about the kcat/Km [32] of the same protein?
Its kcat/Km is 0.

And the kcat/Km [33]?
Its kcat/Km is 0.21.

And the kcat/Km [34]?
The kcat/Km was 0.13.

And the kcat/Km [35]?
Its kcat/Km is 0.17.

And the kcat/Km [36]?
The kcat/Km was 0.02.

What about the kcat/Km [37] of the same protein?
Its kcat/Km is 0.04.

What about the kcat/Km [38] of the same protein?
The kcat/Km was 0.16.

What about the kcat/Km [39] of the same protein?
Its kcat/Km is 0.2.

What about the kcat/Km [40] of the same protein?
The kcat/Km was 0.17.

And the kcat/Km [41]?
Its kcat/Km is 0.27.

What about the kcat/Km [42] of the same protein?
Its kcat/Km is 0.31.

What about the kcat/Km [43] of the same protein?
The kcat/Km was 0.19.

What about the kcat/Km [44] of the same protein?
Its kcat/Km is 0.31.
